72 compounds from ChEMBL document CHEMBL4513216, “Probing the Open Global Health Chemical Diversity Library for Multistage-Active Starting Points for Next-Generation Antimalarials” (ACS Infect Dis, 2020) can be followed below.

The nature of the data set: Toxicity liver stage against HepG2, at 10uM. In kind it is cell-based. Set-up: test concentration 10 uM, cell line HepG2-A16-CD81EGFP. Particulars: human, HepG2-A16-CD81EGFP cells; read-out: INHIBITION
The procedure, abridged: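 Uninfected HepG2-A16-CD81EGFP cells, 3 × 10^3 per well, 1536-well, plated on prespotted compound at 10 μM final, parasite-free screening media added to match infected plates; puromycin 10 μM positive, DMSO 0.5% negative; run in parallel with 48 h PbLuc assay at 37 °C, 5% CO2; viability by CellTiter-Glo luminescence, normalized to controls.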
With `Cc1[nH]ncc1C(=O)N1CCCC(c2cc(C(F)(F)F)[nH]n2)C1` (configuration not stated), the cytotoxicity at 10 µM was -7.2%.

In the case of `CC(C)(C)NC(=O)CN1CCCN(Cc2ccc(C#N)cc2)CC1`, the cytotoxicity at 10 µM is -4.78%.

With `Cn1cc(CN2CCCC23CCN(C(=O)c2ccccn2)CC3)cn1`, the cytotoxicity at 10 µM was -1.94%.

In the case of `CCc1nc(CN2CCCN(C(=O)Cc3cccs3)CC2)cs1`, the cytotoxicity at 10 µM stood at 2.55%.

Turning to `CCOCC(=O)NCCc1nc(C2CC2)cc(C(F)(F)F)n1`, the cytotoxicity at 10 µM turned out to be 1.01%.

Turning to `CC(C)C(=O)N1CCCC2(CCCN2Cc2cccnc2)C1` (configuration not stated), the cytotoxicity at 10 µM stood at 5.22%.

On to `CC(Cn1cccn1)NC(=O)N1CCC(NS(C)(=O)=O)CC1` (configuration not stated), for which the cytotoxicity at 10 µM was -0.508%.

As for `C[C@@H]1CN(C2CCOC2)C[C@]12CCN(c1cccnc1)C2=O` (some centres not stated), the cytotoxicity at 10 µM was determined as 7.49%.

For `CCn1nc(C)c2nn(CC(=O)NC3CCSCC3)cc21`, the cytotoxicity at 10 µM was -3.57%.

For `CC(C)NC(=O)N1CCOC2(CCCN(c3ncccc3F)C2)C1` (configuration not stated), the cytotoxicity at 10 µM is -4.45%.

On to `Cc1nc(CN2CCc3ncnc(-c4ccsc4)c3CC2)cs1`, for which the cytotoxicity at 10 µM is -79.8%.

In the case of `Cc1nccn1CCN(C)C(=O)C1CCN(C(=O)C2CCCC2)CC1`, the cytotoxicity at 10 µM was -4.06%.

Consider `CC(Oc1ccc(S(C)(=O)=O)cc1)C(=O)NC(N)=O` (configuration not stated), for which the cytotoxicity at 10 µM is -5.69%.

Turning to `CC(O)CN1CCN(Cc2cccc(C#N)c2)CC1` (configuration not stated), the cytotoxicity at 10 µM was 9.56%.

As for `CN1C(=O)CC(c2ccccc2)C12CCN(CC1CC1)CC2` (configuration not stated), the cytotoxicity at 10 µM was -1.95%.

With `Cc1ccc(NC2(C(=O)N3CCn4cncc4C3)CCCCC2)cc1C`, the cytotoxicity at 10 µM stood at 8.47%.

For the compound `CN(C)CCCN(C)c1nccc(N2CCN[C@H]3CS(=O)(=O)C[C@H]32)n1`, the cytotoxicity at 10 µM is -0.0813%.

For the compound `CC(C)(CC(=O)Nc1cccc(Oc2ccccn2)c1)C(=O)O`, the cytotoxicity at 10 µM was -17.6%.

For `COc1ccccc1Oc1cncc(C2CCCN(CC(N)=O)C2)n1` (configuration not stated), the cytotoxicity at 10 µM was -15.5%.

As to `Cn1nc2c(cc1=O)CN(CC(=O)NC1CCCCNC1=O)CC2` (configuration not stated), the cytotoxicity at 10 µM was determined as 1.9%.

As for `O=C(NCCNc1ncccn1)C1CCN(CC(F)(F)F)CC1`, the cytotoxicity at 10 µM was -5.6%.

Take `Cc1c(NCC(C)(C)C)cccc1C(=O)NCc1ncnn1C`: the cytotoxicity at 10 µM was -3.53%.

On to `COCC1CN(C(=O)c2ccc(C)o2)Cc2nccn2C1` (configuration not stated), for which the cytotoxicity at 10 µM was -97.1%.

With `CCc1cnc(NC2CCc3c(ccc(=O)n3C)C2)nc1` (configuration not stated), the cytotoxicity at 10 µM was -125%.

`CCOCCCn1c(NC(=O)c2cnc(C)s2)nc2ccccc21`: the cytotoxicity at 10 µM was -30%.

Take `N#Cc1cccc(S(=O)(=O)Nc2c(F)cccc2N2CCCC2)c1`: the cytotoxicity at 10 µM stood at 2.62%.

Regarding `COc1ccc(-n2ccc(C(=O)N(C)C(C)C3(C)CC3)n2)cc1` (configuration not stated), the cytotoxicity at 10 µM is -2.41%.

For the compound `CC1CN(C)CCN1C(=O)c1cccn1Cc1ccncc1` (configuration not stated), the cytotoxicity at 10 µM was -5.53%.

On to `c1cnn(Cc2ccc(CN3CCC4(CCNCC4)C3)cc2)c1`, for which the cytotoxicity at 10 µM was -15.6%.

With `COc1ccc(CN2CCCn3cnc(COCC4CC4)c3C2)cc1`, the cytotoxicity at 10 µM came to 11%.

`O=C1CC(c2ccsc2)c2sc(C(=O)O)c(-c3ccc(F)cc3)c2N1` (configuration not stated): the cytotoxicity at 10 µM is 4.4%.

Regarding `CN(CCCOc1ccccc1)Cc1nccn1C`, the cytotoxicity at 10 µM is 2.07%.

With `O=C1CCC[C@]2(CN(S(=O)(=O)N3CCOCC3)C[C@H]2c2cccnc2)N1`, the cytotoxicity at 10 µM was -0.701%.

Consider `CCN(C(=O)COC)C(c1cccnc1)c1cc(C)cc(C)c1` (configuration not stated), for which the cytotoxicity at 10 µM is -20.9%.

Regarding `O=C1CC2(CNCCN(C(=O)Nc3ccccc3)C2)CN1` (configuration not stated), the cytotoxicity at 10 µM is 2.23%.

With `Cc1ccc(S(N)(=O)=O)cc1C(=O)NC1CCCN(C)C1` (configuration not stated), the cytotoxicity at 10 µM was -1.96%.

Consider `CN(C)Cc1cnc2n1CCN(C(=O)NC1CCCC1)CC2`, for which the cytotoxicity at 10 µM was -3.77%.

Take `Cn1cc(N2CC3(CCN(CC4CCOCC4)CC3)OCC2=O)cn1`: the cytotoxicity at 10 µM is -9.29%.

Consider `CCOCC1CN(CCc2ccccc2)Cc2c1cnn2C` (configuration not stated), for which the cytotoxicity at 10 µM is -120%.

Turning to `Cc1noc(C)c1CN1CC[C@H]2C[C@@H](c3ccncn3)O[C@@H]2C1`, the cytotoxicity at 10 µM is -3.04%.

On to `Cc1ccc(OCCNC(=O)C2CCOCC2)c(C)c1`, for which the cytotoxicity at 10 µM was 16.4%.

In the case of `Cc1sc(Br)cc1S(=O)(=O)NCc1ccccn1`, the cytotoxicity at 10 µM is -3.85%.

Take `Cc1nc(-c2ccco2)ccc1C(=O)NCCN1CCN(C)CC1`: the cytotoxicity at 10 µM came to 3.88%.

On to `COc1ccc(-c2cnc(CN3CCn4c(C)nnc4C3)o2)cc1`, for which the cytotoxicity at 10 µM was -13.5%.

For `O=C1NCC[C@]12CN(CC1CCOCC1)C[C@H]2c1ccccc1`, the cytotoxicity at 10 µM came to 6.59%.

In the case of `CN(C)C(CNC(=O)c1nc(N2CCOCC2)ncc1Cl)c1ccco1` (configuration not stated), the cytotoxicity at 10 µM turned out to be 7.96%.

For `CN(C)c1ncc2c(O)nc(C3CCCNC3)cc2n1` (configuration not stated), the cytotoxicity at 10 µM was 8.62%.

For `O=C(NCCN1CCC(c2cccs2)CC1)Nc1cccs1`, the cytotoxicity at 10 µM was -20.6%.

On to `COCCN1CCc2cc(C(=O)O)c(NCC3CC3)nc2CC1`, for which the cytotoxicity at 10 µM was found to be 4.21%.

Take `Cc1cccnc1CNC(=O)N(CCCO)C1CCc2ccccc21` (configuration not stated): the cytotoxicity at 10 µM was -11.4%.

For the compound `Cc1cc(C)c2[nH]c(CN3CCCC(N4CCOCC4)C3)cc(=O)c2c1` (configuration not stated), the cytotoxicity at 10 µM is -1.78%.

For the compound `Cc1n[nH]c(C)c1Sc1ccccc1NC(=O)N1CCN(C)CC1`, the cytotoxicity at 10 µM is -12.9%.

For `Cc1cc(NC2CC3(CCN(Cc4ncccc4F)C3)C2)ncn1` (configuration not stated), the cytotoxicity at 10 µM was 0.0666%.

With `Cc1nc(O)cc(C2CCN(Cc3ccc(F)c(F)c3)C2)n1` (configuration not stated), the cytotoxicity at 10 µM is -11.3%.

Take `c1ccc(-c2nc(CN3CCCC3Cn3cncn3)co2)cc1` (configuration not stated): the cytotoxicity at 10 µM was -1.99%.

As for `CCc1ccc(C(=O)O)cc1S(=O)(=O)Nc1c(C)ccn(C)c1=O`, the cytotoxicity at 10 µM came out at 4.28%.

As to `Cc1ccccc1C(=O)CN1C(=O)c2ccccc2CS1(=O)=O`, the cytotoxicity at 10 µM was -10.1%.

For the compound `O=C(O)c1cc(-c2cccs2)nc2c(Br)cnn12`, the cytotoxicity at 10 µM was -9.24%.

Turning to `CCN(CC)C(=O)CN1CCC2(C=Cc3cc(Cl)c(C)cc3O2)CC1`, the cytotoxicity at 10 µM was -3.02%.

Take `CNC(=O)C1(c2cnccn2)CCCN1C(=O)Cc1ccsc1` (configuration not stated): the cytotoxicity at 10 µM was 4.12%.

Take `CN(CCc1ccccn1)c1cc(N2CCCCC2)ncn1`: the cytotoxicity at 10 µM was found to be 3.61%.

For `CC(C)c1nc2n(n1)CC(NCc1nnc(C3CC3)o1)CC2` (configuration not stated), the cytotoxicity at 10 µM is -11.6%.

With `CC(C)c1nnc2n1CCN(C(=O)c1cccc(S(C)(=O)=O)c1)C2`, the cytotoxicity at 10 µM was -28.4%.

As for `CC(C)(C)c1nc2cc(NC(=O)Cn3ccc(=O)[nH]c3=O)ccc2o1`, the cytotoxicity at 10 µM is -7.07%.

As for `CN(Cc1cccs1)C(=O)CS(=O)(=O)Cc1ccc(Cl)c(Cl)c1`, the cytotoxicity at 10 µM is 0.866%.

As for `O=C(Nc1cnn(-c2ccccc2Cl)c1)NC1CCC(O)CC1` (configuration not stated), the cytotoxicity at 10 µM was -2.49%.

Consider `Cc1cnc2c(c1NCc1ccc(F)cc1)c(=O)n(C)c(=O)n2C`, for which the cytotoxicity at 10 µM is -7.36%.

With `Cc1cccc(C2CCCN2S(=O)(=O)N(C)C)n1` (configuration not stated), the cytotoxicity at 10 µM is -5.5%.

As for `Cc1n[nH]c(C)c1CC(=O)N1CCN(C)C2(CCNC(=O)CC2)C1` (configuration not stated), the cytotoxicity at 10 µM worked out at 2.65%.

Consider `O=C(NC[C@H]1CCCC[C@H]1O)c1ccc2nc(-c3ccco3)[nH]c2c1`, for which the cytotoxicity at 10 µM was -5.78%.

With `Cc1nn(C)cc1-c1cc(C(=O)N2CCc3ncc(Cl)cc3C2)no1`, the cytotoxicity at 10 µM came out at 1.18%.

As to `CN(Cc1cn(C2CCNCC2)nn1)CC1CCCO1` (configuration not stated), the cytotoxicity at 10 µM was -4.76%.
